Data published in ChEMBL document CHEMBL1136006, “New PET imaging agent for the serotonin transporter: [(18)F]ACF (2-[(2-amino-4-chloro-5-fluorophenyl)thio]-N,N-dimethyl-benzenmethanamine)” (J Med Chem, 2002).

Key:
Rattus norvegicus [1] = species on record: Rattus norvegicus; test: Regional brain distribution of [18F]ACF radiolabeled compound in rat striatum after 120 min; type: ADME, organism-based; details: in vivo, 2 h
Outline: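 Rats (3 per group) under ether anaesthesia received 30 μCi tracer in 0.2 mL saline into the femoral vein. Killed by cardiac excision under ether at the set time. Striatum and other brain regions dissected, weighed and gamma-counted. % dose/g calculated against counts of a diluted 1% initial-dose standard. Values given as average ± SD of three rats.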

Rattus norvegicus [2] = species on record: Rattus norvegicus; test: Organ distribution of [18F]-ACF radiolabeled compound in rat kidney after 60 min; type: ADME, organism-based; details: in vivo, 1 h
Outline: (§1)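 Under ether anesthesia, 30 μCi no-carrier-added tracer in 0.2 mL saline injected into the femoral vein. Rats killed by cardiac excision at the stated time. Organs were removed, weighed and counted; % dose/organ was calculated against counts of a 1% initial-dose standard. Three rats per time, average ± SD.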

Rattus norvegicus [3] = test: Effect of pretreatment with methylphenidate with a dose of 2 mg/kg (i.v.) on specific binding of [18F]ACF in rat brain hippocampus; type: ADME, organism-based; design: dose 2 mg/kg, route intravenous; details: in vivo, iv
Outline: (§2)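 Rats pretreated iv with drug (2 mg/kg) or saline 5 min before iv [18F]ACF (50 μCi). Sacrificed 1 h after tracer. Brain regions were dissected, weighed and counted, and % dose/g was calculated against a diluted initial dose. Drug-treated rats were compared with saline controls by ANOVA/Dunnett's test (p<0.05). Three rats per point, average ± SD.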

Rattus norvegicus [4] = species on record: Rattus norvegicus; test: Ratio of regional brain distribution of [18F]ACF radiolabeled compound in rat striatum to that of cerebellum after 60 min; type: ADME, organism-based; details: in vivo, 1 h
Outline: (§3)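 Rats (three per group) under ether anesthesia got 30 μCi tracer in 0.2 mL saline into the femoral vein and were killed by cardiac excision at the stated time. Cortex, striatum, hippocampus, cerebellum, hypothalamus and the rest of brain were dissected, weighed and gamma counted. %dose/g was taken against counts of a diluted initial dose. Regional ratios are each region's %dose/g over cerebellum's. Mean ± SD.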

Rattus norvegicus [5] = species on record: Rattus norvegicus; test: Organ distribution of [18F]ACF radiolabeled compound in rat blood after 30 min; type: ADME, organism-based; details: in vivo, 0.5 h
Outline: (§4)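 Rats, three per time point, under ether anesthesia; 30 μCi tracer in 0.2 mL saline injected into femoral vein. Sacrificed by cardiac excision under ether at 2, 30, 60, 120 or 240 min. Organs removed, weighed and counted; % dose/organ calculated against counts of 1% of initial dose counted at the same time. Average of three rats ± SD.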

Rattus norvegicus [6] = species on record: Rattus norvegicus; test: Ratio of regional brain distribution of [18F]ACF radiolabeled compound in rat striatum to that of cerebellum after 2 min; type: ADME, organism-based; details: in vivo; outline: as §3
Rattus norvegicus [7] = species on record: Rattus norvegicus; test: Regional brain distribution of [18F]-ACF radiolabeled compound in rat hippocampus after 30 min; type: ADME, organism-based; details: in vivo, 0.5 h; outline: as §3
Rattus norvegicus [8] = species on record: Rattus norvegicus; test: Regional brain distribution of [18F]ACF radiolabeled compound in rat hippocampus after 120 min; type: ADME, organism-based; details: in vivo, 2 h; outline: as §3
Rattus norvegicus [9] = species on record: Rattus norvegicus; test: Regional brain distribution of [18F]-ACF radiolabeled compound in rat remainder (rest of brain) after 240 min; type: ADME, organism-based; details: in vivo, 4 h; outline: as §3
Rattus norvegicus [10] = species on record: Rattus norvegicus; test: Organ distribution of [18F]ACF radiolabeled compound in rat heart after 2 min; type: ADME, organism-based; details: in vivo; outline: as §4
Rattus norvegicus [11] = species on record: Rattus norvegicus; test: Ratio of regional brain distribution of [18F]-ACF radiolabeled compound in rat striatum to that of cerebellum after 240 min; type: ADME, organism-based; details: in vivo, 4 h; outline: as §3
Rattus norvegicus [12] = species on record: Rattus norvegicus; test: Organ distribution of [18F]ACF radiolabeled compound in rat brain after 240 min; type: ADME, organism-based; details: in vivo, 4 h; outline: as §4
Rattus norvegicus [13] = species on record: Rattus norvegicus; test: Organ distribution of [18F]-ACF radiolabeled compound in rat liver after 60 min; type: ADME, organism-based; details: in vivo, 1 h; outline: as §1
Rattus norvegicus [14] = test: Effect of pretreatment with methylphenidate with a dose of 2 mg/kg (i.v.) on specific binding of [18F]ACF in rat brain cerebellum; dose/g; type: ADME, organism-based; design: dose 2 mg/kg, route intravenous; details: in vivo, iv; outline: as §2
Rattus norvegicus [15] = species on record: Rattus norvegicus; test: Ratio of regional brain distribution of [18F]-ACF radiolabeled compound in rat cortex to that of cerebellum after 120 min; type: ADME, organism-based; details: in vivo, 2 h
Outline: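 Rats, three per time point, given 30 μCi tracer in 0.2 mL saline into femoral vein under ether anesthesia; killed at 2, 30, 60, 120 or 240 min. Cortex, striatum, hippocampus, cerebellum, hypothalamus and rest of brain dissected, weighed, counted; % dose/g against diluted initial dose, then each region divided by cerebellum. Average of three rats ± SD.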

Rattus norvegicus [16] = species on record: Rattus norvegicus; test: Regional brain distribution of [18F]-ACF radiolabeled compound in rat remainder (rest of brain) after 30 min; type: ADME, organism-based; details: in vivo, 0.5 h; outline: as §3
Rattus norvegicus [17] = species on record: Rattus norvegicus; test: Organ distribution of [18F]ACF radiolabeled compound in rat bone after 2 min; type: ADME, organism-based, Bone element; details: in vivo; outline: as §4
Rattus norvegicus [18] = test: Effect of pretreatment with […] with a dose of 2 mg/kg (i.v.) on specific binding of [18F]ACF in rat brain blood; type: ADME, organism-based; design: dose 2 mg/kg, route intravenous; details: in vivo, iv; outline: as §2
Rattus norvegicus [19] = species on record: Rattus norvegicus; test: Organ distribution of [18F]ACF radiolabeled compound in rat spleen after 240 min; type: ADME, organism-based; details: in vivo, 4 h; outline: as §4
Rattus norvegicus [20] = species on record: Rattus norvegicus; test: Regional brain distribution of [18F]-ACF radiolabeled compound in rat striatum after 2 min; type: ADME, organism-based; details: in vivo; outline: as §3
Rattus norvegicus [21] = test: Ratio of effect of pretreatment with methylphenidate with a dose of 2 mg/kg (i.v.) on specific binding of [18F]ACF in rat brain cerebellum to that of cerebellum; type: ADME, organism-based; design: dose 2 mg/kg, route intravenous; details: in vivo, iv
Outline: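 Rats (three per point) pretreated iv with competing drug at 2 mg/kg or saline (control) 5 min before iv [18F]ACF (50 μCi). At 1 h post tracer, brain regions (cortex, striatum, hippocampus, cerebellum, hypothalamus, remainder) dissected, weighed, counted as % dose/g and expressed as ratio to cerebellum. Average ± SD; ANOVA with Dunnett's test vs saline controls, p < 0.05.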

Rattus norvegicus [22] = species on record: Rattus norvegicus; test: Organ distribution of [18F]-ACF radiolabeled compound in rat lung after 30 min; type: ADME, organism-based; details: in vivo, 0.5 h; outline: as §1
Rattus norvegicus [23] = species on record: Rattus norvegicus; test: Ratio of regional brain distribution of [18F]-ACF radiolabeled compound in rat hypothalamus to that of cerebellum after 60 min; type: ADME, organism-based; details: in vivo, 1 h; outline: as §3
Rattus norvegicus [24] = species on record: Rattus norvegicus; test: Regional brain distribution of [18F]ACF radiolabeled compound in rat cerebellum after 30 min; type: ADME, organism-based; details: in vivo, 0.5 h; outline: as §3
Rattus norvegicus [25] = species on record: Rattus norvegicus; test: Ratio of regional brain distribution of [18F]ACF radiolabeled compound in rat striatum to that of cerebellum after 30 min; type: ADME, organism-based; details: in vivo, 0.5 h; outline: as §3
Rattus norvegicus [26] = species on record: Rattus norvegicus; test: Ratio of regional brain distribution of [18F]-ACF radiolabeled compound in rat striatum to that of cerebellum after 120 min; type: ADME, organism-based; details: in vivo, 2 h; outline: as §3
Rattus norvegicus [27] = test: Effect of pretreatment with (+)-McN5652 with a dose of 2 mg/kg (i.v.) on specific binding of [18F]ACF in rat brain striatum; type: ADME, organism-based; design: dose 2 mg/kg, route intravenous; details: in vivo, iv; outline: as §2
Rattus norvegicus [28] = species on record: Rattus norvegicus; test: Organ distribution of [18F]-ACF radiolabeled compound in rat muscle after 30 min; type: ADME, organism-based, Muscle tissue; details: in vivo, 0.5 h; outline: as §1
Rattus norvegicus [29] = species on record: Rattus norvegicus; test: Regional brain distribution of [18F]ACF radiolabeled compound in rat hippocampus after 60 min; type: ADME, organism-based; details: in vivo, 1 h; outline: as §3
Rattus norvegicus [30] = species on record: Rattus norvegicus; test: Regional brain distribution of [18F]-ACF radiolabeled compound in rat hypothalamus after 120 min; type: ADME, organism-based; details: in vivo, 2 h; outline: as §3
Rattus norvegicus [31] = test: Effect of pretreatment with […] with a dose of 2 mg/kg (i.v.) on specific binding of [18F]ACF in rat brain hippocampus; type: ADME, organism-based; design: dose 2 mg/kg, route intravenous; details: in vivo, iv; outline: as §2
Rattus norvegicus [32] = species on record: Rattus norvegicus; test: Regional brain distribution of [18F]-ACF radiolabeled compound in rat remainder (rest of brain) after 60 min; type: ADME, organism-based; details: in vivo, 1 h; outline: as §3
Rattus norvegicus [33] = species on record: Rattus norvegicus; test: Organ distribution of [18F]ACF radiolabeled compound in rat kidney after 30 min; type: ADME, organism-based; details: in vivo, 0.5 h; outline: as §4
Rattus norvegicus [34] = species on record: Rattus norvegicus; test: Organ distribution of [18F]-ACF radiolabeled compound in rat skin after 120 min; type: ADME, organism-based; details: in vivo, 2 h; outline: as §1
Rattus norvegicus [35] = species on record: Rattus norvegicus; test: Regional brain distribution of [18F]-ACF radiolabeled compound in rat cerebellum after 2 min; type: ADME, organism-based; details: in vivo; outline: as §3
Rattus norvegicus [36] = species on record: Rattus norvegicus; test: Organ distribution of [18F]ACF radiolabeled compound in rat spleen after 2 min; type: ADME, organism-based; details: in vivo; outline: as §4
Rattus norvegicus [37] = species on record: Rattus norvegicus; test: Regional brain distribution of [18F]-ACF radiolabeled compound in rat cerebellum after 240 min; type: ADME, organism-based; details: in vivo, 4 h; outline: as §3

Dose/g (Rattus norvegicus [1]): 0.15% | Dose/g (Rattus norvegicus [2]): 1.38 % dose/organ | Dose/g (Rattus norvegicus [3]): 0.43% | Ratio (Rattus norvegicus [4]): 2.88 | Dose/g (Rattus norvegicus [5]): 4.52 % dose/organ | Ratio (Rattus norvegicus [6]): 1.41 | Dose/g (Rattus norvegicus [7]): 0.7% | Dose/g (Rattus norvegicus [8]): 0.14% | Dose/g (Rattus norvegicus [9]): 0.03% | Dose/g (Rattus norvegicus [10]): 1.69 % dose/organ | Ratio (Rattus norvegicus [11]): 2.35 | Dose/g (Rattus norvegicus [12]): 0.06 % dose/organ | Dose/g (Rattus norvegicus [13]): 10.3 % dose/organ | Dose/g (Rattus norvegicus [14]): 0.17% | Ratio (Rattus norvegicus [15]): 1.77 | Dose/g (Rattus norvegicus [16]): 0.67% | Dose/g (Rattus norvegicus [17]): 0.01 % dose/organ | Dose/g (Rattus norvegicus [18]): 0.26% | Dose/g (Rattus norvegicus [19]): 0.03 % dose/organ | Dose/g (Rattus norvegicus [20]): 1.78% | Ratio (Rattus norvegicus [21]): 1 | Dose/g (Rattus norvegicus [22]): 1.76 % dose/organ | Ratio (Rattus norvegicus [23]): 3.53 | Dose/g (Rattus norvegicus [24]): 0.37% | Ratio (Rattus norvegicus [25]): 2.06 | Ratio (Rattus norvegicus [26]): 2.97 | Dose/g (Rattus norvegicus [27]): 0.25% | Dose/g (Rattus norvegicus [28]): 10.7 % dose/organ | Dose/g (Rattus norvegicus [29]): 0.45% | Dose/g (Rattus norvegicus [30]): 0.17% | Dose/g (Rattus norvegicus [31]): 0.46% | Dose/g (Rattus norvegicus [32]): 0.39% | Dose/g (Rattus norvegicus [33]): 2.64 % dose/organ | Dose/g (Rattus norvegicus [34]): 2.61 % dose/organ | Dose/g (Rattus norvegicus [35]): 1.33% | Dose/g (Rattus norvegicus [36]): 0.64 % dose/organ | Dose/g (Rattus norvegicus [37]): 0.02%
SMILES: CN(C)Cc1ccccc1Sc1cc(F)c(Cl)cc1N
